ChEMBL document CHEMBL1150402, “Carbon-11 labeled indolylpropylamine analog as a new potential PET agent for imaging of the serotonin transporter” (Bioorg Med Chem, 2008)

Key:
[1] = target: Sodium-dependent noradrenaline transporter (Homo sapiens, UniProt P23975); assay: Displacement of [3H]nisoxetine from human NET expressed in HEK293 cells; type: cell-based
In short: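 Stably transfected HEK293 membrane preparation (50-80 ug protein/tube) in 50 mM Tris-HCl pH 7.4, 120 mM NaCl, 5 mM KCl. 0.5 nM radioligand with 6-12 test concentrations, 21 °C for 60 min. Nonspecific: 100 uM protriptyline. GF/B filtration, scintillation counting. Triplicates per experiment; IC50 by nonlinear fitting, converted to Ki.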

[2] = target: T1, Sodium-dependent serotonin transporter (Homo sapiens, UniProt P31645); assay: biochemical; type: cell-based, HEK293
[3] = target: T1, Sodium-dependent serotonin transporter; assay: biochemical; type: cell-based, HEK293; remark: listed apart in the source
[4] = target: Sodium-dependent dopamine transporter (Homo sapiens, UniProt Q01959); assay: Displacement of [3H]WIN-35428 from human DAT expressed in HEK293 cells; type: cell-based
In short: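 Stably transfected HEK293 membrane preparation (50-80 ug protein/tube) in 50 mM Tris-HCl pH 7.4, 100 mM NaCl. 0.5 nM radioligand with 6-12 test concentrations, on ice for 120 min. Nonspecific: 10 uM GBR12909. GF/B filtration, ice-cold Tris washes, scintillation counting. Triplicates per experiment; IC50 by iterative nonlinear fitting, converted to Ki.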

[5] = target: T2, 5-hydroxytryptamine receptor 1A (Rattus norvegicus, UniProt P19327); assay: Displacement of [3H]8-OH-DPAT from 5HT1A receptor in rat cortical membrane; type: cell membranes
T2 sequence (P19327 whole entry): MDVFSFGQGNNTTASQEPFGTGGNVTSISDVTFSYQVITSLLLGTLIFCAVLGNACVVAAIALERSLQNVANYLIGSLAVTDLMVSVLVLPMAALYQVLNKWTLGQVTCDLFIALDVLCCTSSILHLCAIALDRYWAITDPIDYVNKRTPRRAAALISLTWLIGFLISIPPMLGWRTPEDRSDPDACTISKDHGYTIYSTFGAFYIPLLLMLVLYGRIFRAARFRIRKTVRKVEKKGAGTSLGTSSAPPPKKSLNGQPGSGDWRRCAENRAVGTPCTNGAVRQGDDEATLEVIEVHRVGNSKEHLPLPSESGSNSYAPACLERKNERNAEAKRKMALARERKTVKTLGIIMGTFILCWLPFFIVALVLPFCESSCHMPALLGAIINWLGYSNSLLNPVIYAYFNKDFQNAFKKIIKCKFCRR
In short: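 Cortex from female SPRD rats (~200 g), homogenized and washed in 50 mM Tris-HCl pH 7.4. Membranes in 50 mM Tris-HCl pH 7.4, 4 mM CaCl2, 0.1% ascorbic acid with 0.3 nM radioligand and 6-12 test concentrations, 21 °C for 60 min. Nonspecific: 10 uM serotonin. GF/B filtration, scintillation counting.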

Sequence of Sodium-dependent noradrenaline transporter (P23975 whole entry): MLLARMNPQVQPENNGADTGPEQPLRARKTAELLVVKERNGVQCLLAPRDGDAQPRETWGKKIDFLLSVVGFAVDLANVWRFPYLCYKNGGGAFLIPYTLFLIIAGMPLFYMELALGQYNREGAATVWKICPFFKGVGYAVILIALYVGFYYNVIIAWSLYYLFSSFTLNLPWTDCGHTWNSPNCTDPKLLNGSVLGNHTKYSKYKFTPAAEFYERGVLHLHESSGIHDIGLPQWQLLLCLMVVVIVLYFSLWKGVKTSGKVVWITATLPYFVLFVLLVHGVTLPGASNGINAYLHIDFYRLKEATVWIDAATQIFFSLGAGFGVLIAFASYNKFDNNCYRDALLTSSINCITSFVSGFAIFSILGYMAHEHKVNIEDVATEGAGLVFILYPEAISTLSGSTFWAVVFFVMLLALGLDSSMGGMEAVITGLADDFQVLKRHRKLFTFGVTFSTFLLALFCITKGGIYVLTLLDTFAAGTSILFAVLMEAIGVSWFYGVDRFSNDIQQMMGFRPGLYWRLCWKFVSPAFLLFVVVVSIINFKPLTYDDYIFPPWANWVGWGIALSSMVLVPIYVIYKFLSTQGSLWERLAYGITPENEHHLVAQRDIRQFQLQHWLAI
T1 sequence (P31645 whole entry): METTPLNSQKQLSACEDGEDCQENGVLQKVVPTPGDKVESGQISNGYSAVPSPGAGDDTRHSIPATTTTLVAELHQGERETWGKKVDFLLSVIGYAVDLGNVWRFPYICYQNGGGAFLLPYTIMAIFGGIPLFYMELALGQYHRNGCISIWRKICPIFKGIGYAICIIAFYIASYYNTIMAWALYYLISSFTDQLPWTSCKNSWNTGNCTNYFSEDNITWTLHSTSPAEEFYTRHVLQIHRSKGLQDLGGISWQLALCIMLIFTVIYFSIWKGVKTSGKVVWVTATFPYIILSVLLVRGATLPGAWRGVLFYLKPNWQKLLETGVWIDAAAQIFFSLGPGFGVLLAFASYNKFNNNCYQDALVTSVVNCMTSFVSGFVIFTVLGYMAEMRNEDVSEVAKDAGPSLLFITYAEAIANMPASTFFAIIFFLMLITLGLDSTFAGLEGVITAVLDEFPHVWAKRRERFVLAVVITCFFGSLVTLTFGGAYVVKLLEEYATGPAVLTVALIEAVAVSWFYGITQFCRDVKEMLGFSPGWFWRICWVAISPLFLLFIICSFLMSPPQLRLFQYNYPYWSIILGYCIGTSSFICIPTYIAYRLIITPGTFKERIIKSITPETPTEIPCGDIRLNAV
Sequence of Sodium-dependent dopamine transporter (Q01959 whole entry): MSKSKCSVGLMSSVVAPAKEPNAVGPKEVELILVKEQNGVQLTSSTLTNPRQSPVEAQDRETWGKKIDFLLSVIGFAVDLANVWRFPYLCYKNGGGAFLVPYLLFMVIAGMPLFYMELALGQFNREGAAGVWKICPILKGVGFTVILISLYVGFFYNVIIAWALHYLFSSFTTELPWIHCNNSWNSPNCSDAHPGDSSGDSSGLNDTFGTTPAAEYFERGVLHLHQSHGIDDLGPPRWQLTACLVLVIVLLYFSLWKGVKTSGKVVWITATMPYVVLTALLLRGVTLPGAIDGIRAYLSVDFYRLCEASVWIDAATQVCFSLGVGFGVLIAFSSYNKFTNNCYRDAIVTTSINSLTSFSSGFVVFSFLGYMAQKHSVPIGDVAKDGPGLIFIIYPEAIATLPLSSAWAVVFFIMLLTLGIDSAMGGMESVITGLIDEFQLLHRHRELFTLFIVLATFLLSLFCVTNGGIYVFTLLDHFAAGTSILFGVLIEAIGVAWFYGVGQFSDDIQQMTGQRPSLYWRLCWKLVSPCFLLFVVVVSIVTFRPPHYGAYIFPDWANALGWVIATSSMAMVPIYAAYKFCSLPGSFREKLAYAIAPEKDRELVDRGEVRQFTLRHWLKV

| Structure (SMILES) | Ki [1] [nM] | Ki [2] [nM] | Ki [3] [nM] | Ki [4] [nM] | Ki [5] [nM] |
| --- | --- | --- | --- | --- | --- |
| [11CH3]Oc1ccc2c(c1)CCN(CCCc1c[nH]c3ccc(F)cc13)C2 | 1680 | 4.11 | 25.3 | 2490 | 54 |
| [11CH3]Oc1cccc2c1CCN(CCCc1c[nH]c3ccc(Br)cc13)C2 | 6600 | 1910 | 2980 | 3490 | 1990 |
| [11CH3]Oc1ccc2c(c1)CCN(CCCc1c[nH]c3ccc(Br)cc13)C2 | 2770 | 11.4 | 13.3 | 1030 | 50 |
| [11CH3]Oc1cccc2c1CCN(CCCc1c[nH]c3ccc(I)cc13)C2 | 1810 | 213 | 2660 | 1160 | 1120 |
| [11CH3]Oc1cccc2c1CCN(CCCc1c[nH]c3ccc(F)cc13)C2 | 2880 | 6.46 | 44.7 | 1480 | 164 |
| [11CH3]Oc1ccc2c(c1)CCN(CCCc1c[nH]c3ccc(I)cc13)C2 | 712 | 374 | 1110 | 3650 | 685 |
| CNC(C)Cc1ccc2c(c1)OCO2 (configuration not stated) [MIDOMAFETAMINE] | – | 0.73 | 2.03 | – | – |
